Columns and labels:
MV4-11 [1] = test: Growth inhibition of human MV411 cells after 72 hrs by Celltiter-Glo luminescent cell viability assay; type: functional; conditions: MV4-11, 72 h
How it was run: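 Anti-proliferative activity was tested in MV-4-11 cells. Each GI50 is the mean of at least two separate assay runs.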

[2] = target: T1, Bromodomain-containing protein 4 (Homo sapiens, UniProt O60885); test: Inhibition of His-epitope tagged BRD4 bromodomain 1 (44 to 168 residues) (unknown origin) using biotinylated K5,8,12,16 tetra-acetylated histone H4 (1 to 20 residues) peptide as substrate measured after 1 hr by Alphascreen assay
How it was run: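 Binding to the isolated BRD4 first bromodomain was measured by AlphaScreen. Each IC50 is the mean of at least two separate assay runs.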

[3] = Half life in mouse plasma; type: ADME, cell-free
How it was run: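 Compound stability in mouse plasma, expressed as a half-life.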

[4] = Chemical stability of the compound in acid; type: physicochemical
[5] = Stability in mouse liver microsomes assessed as parent compound remaining after 30 mins; type: ADME, microsome; conditions: read-out: Stability
How it was run: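 Compound was incubated with mouse liver microsomes for 30 minutes. The read-out was the percent of compound remaining.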

[6] = Drug uptake in po dosed mouse plasma; type: ADME, organism-based; conditions: in vivo
Mus musculus = test: Reduction in MYC mRNA level in tumor of athymic Hsd:Foxn1nu mouse xenografted with human MV411 cells at 12.5 mg/kg, po administered as single dose measured after 4 hrs by qRT-PCR analysis relative to control; type: functional
How it was run: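 Athymic nude mice bearing MV-4-11 xenografts received a single oral dose of 12.5 mg/kg. Tumor MYC levels were compared with those of vehicle-treated mice.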

[7] = target: T1, Bromodomain-containing protein 4; test: Inhibition of BRD4 in human MV411 cells assessed as reduction in MYC mRNA expression; type: cell-based
MV4-11 [8] = test: Antitumor activity against human MV411 cells xenografted in athymic Hsd:Foxn1nu mouse assessed as tumor growth inhibition at 12.5 mg/kg, po administered twice daily for 20 days measured weekly twice during compound dosing relative to control; type: functional; conditions: MV4-11, po, 480 h, read-out: TGI
[9] = Toxicity in po dosed athymic Hsd:Foxn1nu mouse administered twice daily for 5 days; type: organism-based; conditions: in vivo
How it was run: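 Tolerability study in athymic nude mice given repeat oral doses twice daily for five days. The value reported is the estimated maximum tolerated dose.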

[10] = Drug uptake in athymic Hsd:Foxn1nu mouse plasma assessed as unbound fraction at 5 mg/kg, po administered as single dose by mass spectrometric analysis; type: ADME, organism-based; conditions: in vivo

SMILES	GI50 (MV4-11 [1]) [nM]	IC50 [2] [nM]	half-life [3] [min]	remaining at 0.5 h [5] [%]	also measured
CC(=O)N1c2ccc(-c3cnn(C4COC4)c3)cc2N(C(=O)C2CC2)C[C@@H]1C	440	370	> 24	100	Stability [4]: Unstable
CC(=O)N1c2ccccc2N(C(=O)CC(C)C)C[C@@H]1C	–	> 50000	–	–	–
CC(=O)N1c2ccccc2N(C(=O)c2ccccc2)C[C@@H]1C	–	> 50000	–	–	–
CCC(=O)N1c2ccc(-c3ccc(S(C)(=O)=O)cc3)cc2N(C(=O)c2ccco2)C[C@@H]1C	550	1400	18	11	–
CC(=O)N1c2ccc(-c3ccc(N4CCS(=O)(=O)CC4)cc3)cc2N(C(=O)C2CC2)C[C@@H]1C	220	100	> 24	95	fold change (FC) (Mus musculus): 0.2; IC50 [7]: 460 nM; inhibition in vivo at 12.5 mg/kg (MV4-11 [8]): 100%; MTD at 120 h [9]: 12.5 mg/kg; Drug uptake(free) [10]: Not Active
CC(=O)N1c2ccc(-c3ccccc3)cc2N(C(=O)c2ccco2)C[C@@H]1C	350	1600	–	–	–
C[C@H]1CN(C(=O)c2ccco2)c2cc(-c3ccc(S(C)(=O)=O)cc3)ccc2N1C=O	–	> 25000	–	–	–
CC(=O)N1c2ccc(-c3ccc(C(=O)N4CCNCC4)cc3)cc2N(C(=O)C2CC2)C[C@@H]1C	120	380	3	100	–
C[C@H]1CN(C(=O)c2ccco2)c2cc(-c3ccc(S(C)(=O)=O)cc3)ccc2N1C(=O)C1CC1	280	760	> 24	19	–
CC(=O)N1c2ccc(-c3cnn(C)c3)cc2N(C(=O)c2ccco2)C[C@@H]1C	210	380	–	–	–
CNC(=O)c1cccc(-c2ccc3c(c2)N(C(=O)c2ccco2)C[C@H](C)N3C(C)=O)c1	770	790	–	–	–
CC(=O)N1c2ccccc2N(C(=O)c2ccco2)C[C@@H]1C	–	14000	–	–	–
COC(=O)N1c2ccc(-c3ccc(S(C)(=O)=O)cc3)cc2N(C(=O)c2ccco2)C[C@@H]1C	320	650	22	14	–

The next lines start with results.

GI50 (MV4-11 [1]) [nM]	IC50 [2] [nM]	half-life [3] [min]	remaining at 0.5 h [5] [%]	SMILES	also measured
400	1600	–	–	CC(=O)N1c2ccc(-c3ccc(S(C)(=O)=O)cc3)cc2N(C(=O)c2ccco2)C[C@@H]1C	–
350	260	6	99	CC(=O)N1c2ccc(-c3ccc(S(C)(=O)=O)cc3)cc2N(C(=O)OC(C)C)C[C@@H]1C	–
580	420	–	24	CC(=O)N1c2ccc(-c3cnn(C(C)C)c3)cc2N(C(=O)C2CC2)C[C@@H]1C	–
270	60	> 24	100	CC(=O)N1c2ccc(-c3cnn(C4CNC4)c3)cc2N(C(=O)C2CC2)C[C@@H]1C	Drug uptake [6]: Not Active
830	1700	> 24	100	CC(=O)N1c2ccc(-c3ccc(S(C)(=O)=O)cc3)cc2N(C(=O)C2CC2)C[C@@H]1C	–
–	43000	–	–	CC(=O)N1c2ccccc2N(C(=O)C2CCCC2)C[C@@H]1C	–
